# Compound activity from PubChem.
# Vif inh = HIV Vif inhibition | inhibition, % at 7.49 µM | AID 602346 | HEK293T cells, Vif self-association by quenched fluorescence, imaging, 24 h | hit rate 0.35% among 340,000; in the data active means inhibition above about 50%, passing the limit was not always enough; inconclusive means no clear call, values can overlap the other calls; inactive means below about 31%
# SR-BI uptake up = enhances SR-BI lipid uptake from DiI-HDL | CHO ldlA[mSR-BI] cells, DiI-HDL uptake fluorescence, 3 h; 100 = double the neutral-control signal | activation, % at 12.5 µM | hit rate 0.096% among 320,000 | AID 504775;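 active means mean replicate activation of at least 60% and every replicate at or above 60%; inconclusive means mean or all-replicate condition met, but not both; inactive means mean below 60% and not all replicates reaching 60%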
#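 Assay system: LDL receptor-deficient CHO ldlA cells overexpressing murine SR-BI / Medium: BSA-supplemented, HEPES-buffered Ham's F12, pH 7.4 / Probe or stimulus: DiI-labelled HDL at 10 µg/mL final / Timing: compound with DiI-HDL co-incubation, 3 h at 37 °C / Technique: bottom-read cell fluorescence after medium removal, ex 550/em 595 nm / Measure: HDL uptake via cellular fluorescence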
# SR-BI HDL uptake = mouse SR-BI HDL lipid transfer inhibition | Q61009 | AID 488896 | hit rate 0.96% among 320,000 | inhibition, % at 12.5 µM | ldlA[mSR-BI] CHO cells, DiI-HDL uptake fluorescence, 3 h;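 active means mean replicate inhibition of at least 70% and a set share of replicates each scoring 70 or more; inconclusive means meets just one of the two criteria; inactive means fails both criteria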
# Target sequence (Q61009 whole entry, looked up): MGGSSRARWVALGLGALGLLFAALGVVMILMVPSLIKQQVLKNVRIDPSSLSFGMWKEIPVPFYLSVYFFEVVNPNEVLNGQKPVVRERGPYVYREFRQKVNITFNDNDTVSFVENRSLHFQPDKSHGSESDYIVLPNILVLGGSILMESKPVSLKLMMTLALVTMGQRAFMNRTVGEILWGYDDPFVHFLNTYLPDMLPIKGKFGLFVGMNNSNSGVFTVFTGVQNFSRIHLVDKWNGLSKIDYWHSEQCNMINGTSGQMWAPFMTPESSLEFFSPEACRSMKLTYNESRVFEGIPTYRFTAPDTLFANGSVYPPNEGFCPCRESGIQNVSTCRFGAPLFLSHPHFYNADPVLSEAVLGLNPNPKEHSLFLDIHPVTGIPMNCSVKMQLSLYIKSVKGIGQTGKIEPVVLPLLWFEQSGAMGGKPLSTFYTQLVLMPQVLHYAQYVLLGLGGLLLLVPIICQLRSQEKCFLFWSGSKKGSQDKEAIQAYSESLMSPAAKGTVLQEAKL
# PKA-R2B act = activates the human PKA-R2B holoenzyme complex | AID 504700 | hit rate 0.079% among 340,000 | PKA-R2B holoenzyme dissociation, Cy5-IP20 fluorescence polarization; R2B truncated from residue 108, S112A mutant; 0% DMSO only, 100% 113 µM cGMP | P22694+P31323 | activation, % at 11.4 µM;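 active means activation above a cutoff set at the mean over all compounds plus 3 SD, cut at about 18% in these data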;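 further: higher means more holoenzyme dissociation and a rise in polarization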
# PKA-R1A act = activates the PKA-R1A holoenzyme complex; P00514+P68181; PKA-R1A dissociation, Cy5-IP20 fluorescence polarization; scaled: DMSO 0%, 113 µM cGMP 100%; activation, % at 11.4 µM; hit rate 0.083% among 340,000;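 active means percent activation above the mean of all tested compounds plus 3 SD, cut at about 19% in these data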;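 further: higher means more PKAc released from R1A so a rise in polarization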
# DiI quencher = DiI fluorescence quenching in cell-free counter-screen. AC50, µM (highest dose often 35 µM). shares compounds with SR-BI HDL uptake. cell-free DiI-HDL fluorescence quenching, 30 min. hit rate 20% among 470;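 active means quenching, a falling signal, with AC50 below a set limit tied to the top valid dose, actives reach about 32 µM in these data; inconclusive means no clear call, values can overlap the other calls; inactive means rising signal, and the rest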
# A number is an active result; – = inactive; ? = inconclusive; · = no result given. The list is not random: actives were taken first. Their share in the collection is about 1.4%.
SMILES,Vif inh,SR-BI uptake up,SR-BI HDL uptake,PKA-R2B act,PKA-R1A act,DiI quencher
O=C(CN1C(=O)NC2(CCc3ccccc32)C1=O)Nc1ccccc1C(F)(F)F (centres undefined),–,–,–,–,–,·
Cc1cccc(-c2ccc3c(c2)C2CC3CCN2C(=O)OCc2ccccc2)c1 (centres undefined),·,–,85,–,–,–
COc1ccc(-c2nnc(CSc3nnc(-c4ccncc4)n3C3CCCCC3)o2)cc1OC,–,–,–,–,–,·
COc1ccc(CCC(=O)Nc2ccc(-c3noc(-c4ccc(OC)c(OC)c4)n3)cc2)cc1,–,–,101,–,–,–
COc1cc(/C=C/C(=O)OCC(=O)c2ccc[nH]2)cc(OC)c1OC,–,–,?,–,–,–
CC(C)=CCc1c2c(c3occ(-c4ccc(O)c(O)c4)c(=O)c3c1O)C=CC(C)(C)O2,–,–,130.9,–,–,0.809µM
COc1ccc(OC)c(NC(=O)NC2CCCc3ccccc32)c1 (centres undefined),–,–,–,–,–,·
O=C(Nc1cccc(S(=O)(=O)N2CCOCC2)c1)C1CCN(S(=O)(=O)c2ccccc2)CC1,–,–,?,–,–,–
CCOC(=O)c1c(NC(=O)CSc2ncnc3[nH]ncc23)sc2c1CCC(C)C2 (centres undefined),–,–,–,–,–,·
COc1ccc(/C=N\NC(=O)c2ccccc2)cc1COc1ccc(F)cc1,–,–,–,–,–,·
CCOc1ccccc1NC(=O)C(CC(C)C)NC(=O)C1CCC(C)CC1 (centres undefined),–,–,79.6,–,–,–
O=C(Cc1cccs1)NCCSc1c(-c2ccc(Cl)cc2)[nH]c2ccccc12,–,–,?,–,–,–
CCOc1ccccc1/C=C/c1onc(C)c1S(=O)(=O)N1CCC(C(=O)N(CC)CC)CC1,–,–,71,–,–,·
C[C@H](CO)N1C[C@H](C)[C@@H](CN(C)C(=O)Cc2ccccc2)OCCCC[C@H](C)Oc2ccc(NC(=O)NC3CCCCC3)cc2C1=O,–,·,·,–,–,·
O=C(N/N=C/c1ccc([N+](=O)[O-])cc1)c1cccc(N2CCCC2=O)c1,–,–,–,–,–,·
COc1ccc(N2CCN(C(=O)c3cc(=O)[nH]c4ccccc34)CC2)cc1,–,–,–,–,–,–
O=C(Nc1ccn(Cc2c(F)c(F)c(F)c(F)c2F)n1)c1ccc(COc2ccccc2Cl)cc1,–,–,73,–,–,–
COc1ccc(C(=O)N2CCCC(c3cc(C(=O)NCc4cccnc4)no3)C2)cc1 (centres undefined),–,·,·,·,·,·
C/C(=N\NC(=O)CSCc1ccc(Cl)cc1)c1ccc(NC(=O)c2ccccc2)cc1,–,–,?,–,–,·
COc1ccc(C(=O)N2CCN(c3ccc([N+](=O)[O-])c(NCCc4ccc(OC)c(OC)c4)c3)CC2)cc1,–,–,?,–,–,–
C/C(=N\NC(=O)c1ccc(CN2CCOCC2)cc1)c1cccc([N+](=O)[O-])c1,–,–,–,–,–,·
CN(Cc1ccccc1N1CCCC1)C(=O)c1cc2cc(Cl)ccc2o1,·,–,70,–,–,–
COc1ccc(-c2cc(=O)c3ccc(O)cc3o2)cc1OC,–,·,·,·,·,·
O=C(N/N=C/c1cccc(O)c1)c1ccc(COc2cccc3cccnc23)cc1,–,–,–,–,–,·
CC(=O)Nc1ccc(S(=O)(=O)Nc2nc3ccccc3nc2Nc2ccc(C(=O)O)c(O)c2)cc1,–,–,–,–,–,·
SMILES,Vif inh,SR-BI uptake up,SR-BI HDL uptake,PKA-R2B act,PKA-R1A act,DiI quencher
CCCOc1ccc(C(=O)Nc2ccc(S(=O)(=O)N3C[C@@H]4C[C@@H](C3)c3cccc(=O)n3C4)cc2)cc1,–,–,–,–,–,–
COc1ccc2c(c1)-c1c(sn(-c3ccccc3)c1=S)C(C)(C)N2,–,–,–,–,–,·
CCOC(=O)C1=C(CNCCOc2ccc(OC)cc2)NC(=O)NC1c1ccc2c(c1)OCO2 (centres undefined),–,–,?,–,–,–
COc1ccc(NC(=O)CN2CCN(CC(=O)Nc3ccc(OC)c(OC)c3)CC2)cc1,–,–,?,–,–,–
C=CCN(CC=C)C(=O)COn1nnc2ccc(S(=O)(=O)N3CCOCC3)cc21,–,–,–,–,–,–
O=C(Nc1cccc(C(=O)O)c1)/C(=C\c1ccc2c(c1)OCO2)NC(=O)c1ccccc1Br,–,·,·,–,–,·
O=C(Nc1ccc2oc(Cc3ccc(Cl)cc3)nc2c1)c1cccnc1,–,–,–,–,–,·
CCC(=O)N1CCc2cc(-c3csc(NC(=O)c4ccco4)n3)ccc21,–,–,88,–,–,–
COc1cccc(-c2csc(N3CCN(C(=O)NC45CC6CC(CC(C6)C4)C5)CC3)n2)c1,·,–,–,–,–,–
Cc1ccc(F)cc1NC(=O)CSc1n[nH]c(N)n1,–,–,–,–,–,·
CC(C)C(=O)Nc1sc2c(c1-c1nc3ccccc3[nH]1)CCCC2,–,–,101,–,–,21µM
COc1ccc(OC)c(NC(=O)C(=O)N/N=C/c2ccccc2[N+](=O)[O-])c1,–,–,81,–,–,·
COc1ccc(OC)c(Nc2ccc(Nc3cc(OC)ccc3OC)nn2)c1,–,–,85.9,–,–,5.09µM
CCOC(=O)C(=O)Nc1nc(-c2ccc3c(c2)CCN3C(=O)C2CC2)c(C)s1,–,–,–,–,–,–
O=C(NNc1c(F)c(F)cc(F)c1F)C1CCN(S(=O)(=O)c2ccccc2F)CC1,–,–,79,–,–,–
Cc1cc(C)n2c(Br)c(CSc3nc4ccccc4s3)nc2n1,–,–,–,–,–,·
O=C(c1cccs1)N1CCC(c2nc3c(nnn3Cc3ccccc3Cl)c(=O)[nH]2)CC1,–,–,–,–,–,·
COc1cccc(C2Nc3ccccc3NC3=C2C(=O)CC(C)(C)C3)c1 (centres undefined),–,–,–,–,–,·
CS(=O)(=O)c1ccc(Cl)c(NC(=O)COC(=O)COc2ccc3c(c2)CCC3)c1,–,–,–,–,–,·
CC(C)NC(=O)C1(C)CCN1C(=O)Cc1ccc(-c2ccccc2)cc1 (centres undefined),–,·,·,·,·,·
CCOc1ccccc1NC(=O)N1C2CCCC1CC(NC(=O)C1CC1)C2 (centres undefined),–,–,–,–,–,–
O=C(NCc1ccco1)c1ccc(-c2ccc(F)c(F)c2)c2ccoc12,–,·,·,·,·,·
COc1ccccc1NC(=O)Nc1nc(CC(=O)N2CCN(c3ccccc3)CC2)cs1,–,–,?,–,–,·
COc1ccc(-n2sc3c(c2=S)-c2cc(OC)ccc2NC3(C)C)cc1,–,–,108,–,–,2.5µM
